ChEMBL document CHEMBL5724801, “EUbOPEN Chemogenomics Library - Multiplex” (2024)
“And” between values parts separate entries of the source, which are not always exact repeats. Equal entries are not always repeated.

Tested on: HEK-293T
Experiment: Multiplex assay against HEK293T
Format: toxicity, cell-based
Settings: human
How it was run: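 Hoechst33342, BioTracker Green Microtubule Cytoskeleton Dye, MitoTracker Red and Annexin V Alexa Fluor 680 were added to live cells at seeding, and imaging on a CQ1 microscope at 37°C and 5% CO2 followed compound addition. Gating by CellPathfinder machine learning separated cells into Hoechst high-intensity objects or normal cells, then normal cells into healthy, pyknosed or fragmented nuclei, then pyknosed cells into mitotic or apoptotic. Per cents of healthy-nucleus cells are reported for the tubulin, mitochondrial-mass and membrane-permeability phenotypes.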

[1] = 12 h, 1 µM, compound concentration 1 uM
[2] = 12 h, 10 µM, compound concentration 10 uM
[3] = 24 h, 1 µM, compound concentration 1 uM
[4] = 24 h, 10 µM, compound concentration 10 uM
[5] = 48 h, 1 µM, compound concentration 1 uM
[6] = 48 h, 10 µM, compound concentration 10 uM

## C=CC(=O)Nc1cc(Nc2nccc(-n3cc(CN(C)C)c(-c4ccccc4)n3)n2)c(OC)cc1N1CCOCC1 [LAZERTINIB]
[1]
  Population Apoptotic (%): 14.72% and 15.96%
  Population Fragmented Nuclei (%): 1.35% and 8.26%
  Population Hoechst High Intensity Objects (%): 0.67% and 0%
  Population Membrane Permeable-Phenotype (%): 0.77% and 5.88%
  Population Mitochondria Different-Phenotype (%): 33.85% and 11.76%
  Population Mitotic Cells (%): 85.28% and 84.04%
  Population Normal (%): 99.33% and 100%
  Population Pyknosed Nuclei (%): 54.88% and 77.69%
  Population Tubulin-Different-Phenotype (%): 31.54% and 82.35%
  Total Cell Count: 299 and 121
[2]
  Population Apoptotic (%): 22.22% and 29.59%
  Population Fragmented Nuclei (%): 3.83% and 10%
  Population Healthy Nuclei (%): 22.97% and 8.33%
  Population Hoechst High Intensity Objects (%): 0.48% and 0%
  Population Membrane Permeable-Phenotype (%): 0%
  Population Mitochondria Different-Phenotype (%): 47.92% and 60%
  Population Mitotic Cells (%): 77.78% and 70.41%
  Population Normal (%): 99.52% and 100%
  Population Pyknosed Nuclei (%): 73.21% and 81.67%
  Population Tubulin-Different-Phenotype (%): 75% and 80%
  Total Cell Count: 210 and 120
[3]
  Population Apoptotic (%): 15.83% and 31.58%
  Population Fragmented Nuclei (%): 1.82% and 4.92%
  Population Hoechst High Intensity Objects (%): 0.45% and 0%
  Population Membrane Permeable-Phenotype (%): 3.41% and 4.76%
  Population Mitochondria Different-Phenotype (%): 36.18% and 52.38%
  Population Mitotic Cells (%): 84.17% and 68.42%
  Population Normal (%): 99.55% and 100%
  Population Pyknosed Nuclei (%): 31.59% and 77.87%
  Population Tubulin-Different-Phenotype (%): 50.85% and 47.62%
[4]
  Population Apoptotic (%): 46.43% and 51.06%
  Population Fragmented Nuclei (%): 3.95% and 6.25%
  Population Healthy Nuclei (%): 22.37% and 9.82%
  Population Hoechst High Intensity Objects (%): 1.3% and 0%
  Population Membrane Permeable-Phenotype (%): 1.96% and 0%
  Population Mitotic Cells (%): 53.57% and 48.94%
  Population Normal (%): 98.7% and 100%
  Population Pyknosed Nuclei (%): 73.68% and 83.93%
  Population Tubulin-Different-Phenotype (%): 100% and 54.55%
  Total Cell Count: 231 and 112
[5]
  Population Apoptotic (%): 12.5% and 24.32%
  Population Fragmented Nuclei (%): 3.16% and 5.04%
  Population Healthy Nuclei (%): 82.41% and 41.73%
  Population Hoechst High Intensity Objects (%): 0.11% and 1.42%
  Population Membrane Permeable-Phenotype (%): 7.11% and 0%
  Population Mitochondria Different-Phenotype (%): 43.78% and 63.79%
  Population Mitotic Cells (%): 87.5% and 75.68%
  Population Normal (%): 99.89% and 98.58%
[6]
  Population Apoptotic (%): 50% and 19.23%
  Population Fragmented Nuclei (%): 1.89% and 5.38%
  Population Healthy Nuclei (%): 64.67% and 34.62%
  Population Hoechst High Intensity Objects (%): 0%
  Population Membrane Permeable-Phenotype (%): 9.27% and 0%
  Population Mitochondria Different-Phenotype (%): 73.66% and 40%
  Population Mitotic Cells (%): 50% and 80.77%
  Population Normal (%): 100%
  Population Pyknosed Nuclei (%): 33.44% and 60%
  Total Cell Count: 317 and 130

## Cc1cc(C)cc(C(=O)NOCCCCCC(=O)NO)c1
[1]
  Population Apoptotic (%): 7.89% and 11.48%
  Population Fragmented Nuclei (%): 1.15% and 1.27%
  Population Healthy Nuclei (%): 55.3% and 21.02%
  Population Hoechst High Intensity Objects (%): 0% and 0.63%
  Population Membrane Permeable-Phenotype (%): 0% and 9.09%
  Population Mitochondria Different-Phenotype (%): 25.91% and 12.12%
  Population Mitotic Cells (%): 92.11% and 88.52%
  Population Normal (%): 100% and 99.37%
  Population Pyknosed Nuclei (%): 43.55% and 77.71%
  Population Tubulin-Different-Phenotype (%): 7.25% and 18.18%
  Total Cell Count: 349 and 158
[2]
  Population Apoptotic (%): 9.87% and 7.69%
  Population Fragmented Nuclei (%): 3.28% and 1.65%
  Population Healthy Nuclei (%): 51.34% and 26.92%
  Population Hoechst High Intensity Objects (%): 0.3% and 0%
  Population Membrane Permeable-Phenotype (%): 1.16% and 0%
  Population Mitochondria Different-Phenotype (%): 29.65% and 12.24%
  Population Mitotic Cells (%): 90.13% and 92.31%
  Population Normal (%): 99.7% and 100%
  Population Pyknosed Nuclei (%): 45.37% and 71.43%
  Total Cell Count: 336 and 182
[3]
  Population Apoptotic (%): 32.32% and 20.49%
  Population Fragmented Nuclei (%): 0.99% and 2.29%
  Population Healthy Nuclei (%): 74.57% and 28%
  Population Hoechst High Intensity Objects (%): 0.25% and 0.57%
  Population Membrane Permeable-Phenotype (%): 1.66% and 0%
  Population Mitochondria Different-Phenotype (%): 25.5% and 16.33%
  Population Mitotic Cells (%): 67.68% and 79.51%
  Population Normal (%): 99.75% and 99.43%
  Population Pyknosed Nuclei (%): 24.44% and 69.71%
  Population Tubulin-Different-Phenotype (%): 17.88% and 30.61%
  Total Cell Count: 406 and 176
[4]
  Population Apoptotic (%): 24.32% and 10.53%
  Population Fragmented Nuclei (%): 3.75% and 3.33%
  Population Healthy Nuclei (%): 73.12% and 33.33%
  Population Hoechst High Intensity Objects (%): 0%
  Population Membrane Permeable-Phenotype (%): 0% and 1.67%
  Population Mitotic Cells (%): 75.68% and 89.47%
  Population Normal (%): 100%
  Population Pyknosed Nuclei (%): 23.12% and 63.33%
  Population Tubulin-Different-Phenotype (%): 4.27% and 1.67%
  Total Cell Count: 320 and 180
[5]
  Population Apoptotic (%): 23.33% and 32.22%
  Population Fragmented Nuclei (%): 5.26% and 1.12%
  Population Healthy Nuclei (%): 76.52% and 48.6%
  Population Hoechst High Intensity Objects (%): 1% and 0%
  Population Membrane Permeable-Phenotype (%): 1.59% and 2.3%
  Population Mitochondria Different-Phenotype (%): 50.26% and 32.18%
  Population Mitotic Cells (%): 76.67% and 67.78%
  Population Normal (%): 99% and 100%
  Population Pyknosed Nuclei (%): 18.22% and 50.28%
  Total Cell Count: 499 and 179
[6]
  Population Apoptotic (%): 30.43% and 28%
  Population Fragmented Nuclei (%): 3.91% and 6.29%
  Population Healthy Nuclei (%): 63.35% and 36.57%
  Population Hoechst High Intensity Objects (%): 0.35% and 0.57%
  Population Membrane Permeable-Phenotype (%): 3.37% and 0%
  Population Mitotic Cells (%): 69.57% and 72%
  Population Normal (%): 99.65% and 99.43%
  Population Pyknosed Nuclei (%): 32.74% and 57.14%
  Population Tubulin-Different-Phenotype (%): 7.87% and 17.19%
  Total Cell Count: 282 and 176

## Cn1ncnc1COc1nn2c(-c3cc(F)ccc3F)nnc2cc1C(C)(C)C
[1]
  Population Apoptotic (%): 8.93% and 7.56%
  Population Fragmented Nuclei (%): 2.83% and 4.35%
  Population Hoechst High Intensity Objects (%): 0%
  Population Mitochondria Different-Phenotype (%): 29.79% and 46.15%
  Population Mitotic Cells (%): 91.07% and 92.44%
  Population Normal (%): 100%
  Population Pyknosed Nuclei (%): 52.83% and 86.23%
  Total Cell Count: 318 and 138
[2]
  Population Apoptotic (%): 12.9% and 20.39%
  Population Fragmented Nuclei (%): 0.72% and 5.3%
  Population Healthy Nuclei (%): 43.73% and 16.67%
  Population Hoechst High Intensity Objects (%): 0%
  Population Mitotic Cells (%): 87.1% and 79.61%
  Population Normal (%): 100%
  Population Pyknosed Nuclei (%): 55.56% and 78.03%
  Population Tubulin-Different-Phenotype (%): 22.95% and 27.27%
  Total Cell Count: 279 and 132
[3]
  Population Apoptotic (%): 10.85% and 17.5%
  Population Fragmented Nuclei (%): 2.35% and 3.27%
  Population Hoechst High Intensity Objects (%): 0%
  Population Mitochondria Different-Phenotype (%): 20.12% and 10.71%
  Population Mitotic Cells (%): 89.15% and 82.5%
  Population Normal (%): 100%
  Population Pyknosed Nuclei (%): 27.56% and 78.43%
  Population Tubulin-Different-Phenotype (%): 23.17% and 10.71%
[4]
  Population Apoptotic (%): 25.69% and 29.36%
  Population Fragmented Nuclei (%): 1.85% and 4.23%
  Population Hoechst High Intensity Objects (%): 0.52% and 0%
  Population Mitochondria Different-Phenotype (%): 34.22% and 18.52%
  Population Mitotic Cells (%): 74.31% and 70.64%
  Population Normal (%): 99.48% and 100%
  Population Pyknosed Nuclei (%): 28.76% and 76.76%
  Population Tubulin-Different-Phenotype (%): 50.19% and 33.33%
  Total Cell Count: 381 and 142
[5]
  Population Apoptotic (%): 9.38% and 21.84%
  Population Fragmented Nuclei (%): 2.19% and 2.84%
  Population Healthy Nuclei (%): 86.12% and 47.73%
  Population Hoechst High Intensity Objects (%): 0% and 0.56%
  Population Mitochondria Different-Phenotype (%): 20.57% and 32.14%
  Population Mitotic Cells (%): 90.62% and 78.16%
  Population Normal (%): 100% and 99.44%
[6]
  Population Apoptotic (%): 22.83% and 17.39%
  Population Fragmented Nuclei (%): 1.92%
  Population Healthy Nuclei (%): 77.76% and 53.85%
  Population Hoechst High Intensity Objects (%): 0.32% and 0%
  Population Mitochondria Different-Phenotype (%): 45.27% and 57.14%
  Population Mitotic Cells (%): 77.17% and 82.61%
  Population Normal (%): 99.68% and 100%
  Population Pyknosed Nuclei (%): 20.32% and 44.23%
